Test results: ChEMBL document CHEMBL3797125, “Discovery of GluN2A-Selective NMDA Receptor Positive Allosteric Modulators (PAMs): Tuning Deactivation Kinetics via Structure-Based Design” (J Med Chem, 2016)

Assays:
[1] = target: T1, Glutamate NMDA receptor; GRIN1/GRIN2A (Homo sapiens, UniProt Q05586+Q12879); assay: Positive allosteric modulation of GluN1/GluN2A NMDAR (unknown origin) expressed in Dox-inducible cells measured every 5 mins by BD calcium indicator dye based-fluorescence analysis in presence of glutamate/glycine; assay type: cell-based
Outline: (§1)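 GluN2A-containing NMDAR cell line, harvested, seeded, doxycycline 2 µg/mL overnight with 500 µM ketamine for protection, then washed and loaded with calcium dye for 50 min. Compound added at 2x concentration in 2x EC30 Glu (EC30 set daily from Glu dose-response); saturating Gly throughout; fluorescence recorded over 5 min.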

[2] = target: T1, Glutamate NMDA receptor; GRIN1/GRIN2A; assay: Positive allosteric modulation of GluN1/GluN2A NMDAR (unknown origin) expressed in Dox-inducible cells at 125 uM measured every 5 mins by BD calcium indicator dye based-fluorescence analysis in presence of glutamate/glycine; assay type: cell-based; outline: as §1
Glutamate receptor 2 [3] = target: T2, Glutamate receptor 2 (Homo sapiens, UniProt P42262); assay: Positive allosteric modulation of human GluA2 AMPAR flip isomer expressed in Dox-inducible cells at 125 uM measured every 5 mins by BD calcium indicator dye based-fluorescence analysis in presence of glutamate; assay type: cell-based
T2 sequence (P42262 whole entry): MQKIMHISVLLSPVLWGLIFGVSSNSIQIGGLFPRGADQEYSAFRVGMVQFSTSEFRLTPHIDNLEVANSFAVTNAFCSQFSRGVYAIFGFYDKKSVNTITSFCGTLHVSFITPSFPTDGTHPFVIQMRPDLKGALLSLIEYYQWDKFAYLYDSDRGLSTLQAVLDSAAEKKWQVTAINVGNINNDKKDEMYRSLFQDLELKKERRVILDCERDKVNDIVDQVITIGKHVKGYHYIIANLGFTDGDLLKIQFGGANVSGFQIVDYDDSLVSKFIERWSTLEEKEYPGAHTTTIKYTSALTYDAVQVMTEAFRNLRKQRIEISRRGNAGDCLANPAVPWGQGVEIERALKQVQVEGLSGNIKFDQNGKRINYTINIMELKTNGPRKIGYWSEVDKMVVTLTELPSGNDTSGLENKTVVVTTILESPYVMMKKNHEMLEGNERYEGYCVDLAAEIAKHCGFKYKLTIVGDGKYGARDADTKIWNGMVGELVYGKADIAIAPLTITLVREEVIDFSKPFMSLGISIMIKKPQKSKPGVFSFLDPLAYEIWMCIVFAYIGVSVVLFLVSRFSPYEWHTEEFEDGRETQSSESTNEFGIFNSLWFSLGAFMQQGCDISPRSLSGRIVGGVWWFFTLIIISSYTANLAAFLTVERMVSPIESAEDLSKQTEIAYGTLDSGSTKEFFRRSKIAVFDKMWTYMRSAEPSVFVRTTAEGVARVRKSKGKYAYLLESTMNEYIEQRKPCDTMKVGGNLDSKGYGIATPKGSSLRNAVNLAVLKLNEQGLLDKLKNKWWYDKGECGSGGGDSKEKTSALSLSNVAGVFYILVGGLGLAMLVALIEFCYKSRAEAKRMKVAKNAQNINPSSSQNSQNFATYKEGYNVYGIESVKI

Glutamate receptor 2 [4] = target: T2, Glutamate receptor 2; assay: Positive allosteric modulation of human GluA2 AMPAR flop isomer expressed in Dox-inducible cells measured every 5 mins by BD calcium indicator dye based-fluorescence analysis in presence of glutamate; assay type: cell-based
Glutamate receptor 2 [5] = target: T2, Glutamate receptor 2; assay: Positive allosteric modulation of human GluA2 AMPAR flop isomer expressed in Dox-inducible cells at 125 uM measured every 5 mins by BD calcium indicator dye based-fluorescence analysis in presence of glutamate; assay type: cell-based
human MDR1 (P-gp) = assay: Efflux ratio of permeability from basolateral to apical over apical to basolateral side in MDCK cells expressing human MDR1; assay type: ADME, cell-based, Canis lupus familiaris; settings: dog
Glutamate receptor 2 [6] = target: T2, Glutamate receptor 2; assay: Positive allosteric modulation of human GluA2 AMPAR flip isomer expressed in Dox-inducible cells measured every 5 mins by BD calcium indicator dye based-fluorescence analysis in presence of glutamate; assay type: cell-based
[7] = target: Glutamate NMDA receptor; GRIN1/GRIN2B (Homo sapiens) (UniProt Q05586+Q13224); assay: Positive allosteric modulation of GluN1/GluN2B NMDAR (unknown origin) expressed in Dox-inducible cells at 125 uM measured every 5 mins by BD calcium indicator dye based-fluorescence analysis in presence of glutamate/glycine; assay type: cell-based
Outline: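 Doxycycline-induced (2 µg/mL, overnight, 500 µM ketamine) GluN2B-containing NMDAR cells, loaded with calcium dye for 50 min; compound added at 2x in 2x EC30 Glu, with saturating Gly; fluorescence recorded over 5 min. Max potentiation at 125 µM reported where no EC50 obtained; 30% denotes baseline (EC30 Glu).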

Row | EC50 [1] [µM] | %max [2] [%] | %max (Glutamate receptor 2 [3]) [%] | EC50 (Glutamate receptor 2 [4]) [µM] | %max (Glutamate receptor 2 [5]) [%] | efflux ratio (human MDR1 (P-gp)) | EC50 (Glutamate receptor 2 [6]) [µM] | Structure (SMILES) | %max [7] [%]
1 | 0.536 | 147 | 54 | 6.4 | 60 | 2.2 |  | CCNC(=O)c1c(C)sc2nc(Cn3nc(C(F)(F)F)cc3C3CC3)cc(=O)n12 | 
2 | 0.0177 | 147 | 85 | 0.048 | 52 | 1.3 | 0.15 | Cc1sc2nc(Cn3nc(C(F)(F)F)cc3Cl)cc(=O)n2c1[C@@H]1C[C@H]1CO | 
3 | 0.132 | 171 | 5 | 48.7 | 32 | 12.6 |  | CCCN(Cc1cc(=O)n2c(C(=O)NCC)c(C)sc2n1)c1ccc(F)cc1 | 
4 | 0.131 | 185 | 18 |  | 38 | 9.8 |  | CCN(Cc1cc(=O)n2c(C(=O)NC)c(C)sc2n1)c1ccc(F)cc1 | 
5 | 2.6 | 122 | 38 | 8.6 | 20 |  | 35.9 | CCN(Cc1cc(=O)n2c(C3CCC3)c(C)sc2n1)c1ccc(F)cc1 | 
6 | 4.9 | 128 | 8 |  | 19 | 33 |  | CCNC(=O)c1c(C)sc2nc(Cn3nc(C(F)(F)F)cc3C)cc(=O)n12 | 
7 | 0.159 | 168 | 72 | 0.572 | 75 | 0.9 | 10.5 | CCN(Cc1cc(=O)n2c(CCO)c(C)sc2n1)c1ccc(F)cc1 | 
8 | 0.394 | 168 | 35 | 9.8 | 31 | 0.8 | 34 | CCN(Cc1cc(=O)n2c(C3CC3)c(C)sc2n1)c1ccc(F)cc1 | 
9 | 0.183 | 169 | 37 | 1.5 | 45 | 1 | 33.2 | CCN(Cc1cc(=O)n2c(CCCO)c(C)sc2n1)c1ccc(F)cc1 | 
10 | 9.1 | 102 | 3 |  | 3 | 3.1 |  | CCNC(=O)c1c(C)sc2nc(Cc3cccc(C#N)c3F)cc(=O)n12 | 
11 | 2.2 | 69 | 11 | 60.2 | 8 | 0.9 | 75.8 | CCN(Cc1cc(=O)n2c(N3CCOCC3)c(C)sc2n1)c1ccc(F)cc1 | 
12 | 0.454 | 117 | 57 | 0.359 | 27 | 0.51 | 1.7 | Cc1sc2nc(Cc3cccc(C(F)(F)F)c3F)cc(=O)n2c1C1CC1CO (racemic) | 
13 | 1.2 | 94 | 9 | 29.4 | 20 | 1.8 | 28.3 | CCNC(=O)c1c(C)sc2nc(Cc3cccc(C(F)(F)F)c3F)cc(=O)n12 | 
14 | 0.168 | 144 | 75 | 4.5 | 11 | 1.2 | 33.8 | CCN(Cc1cc(=O)n2c(-c3cccnc3)c(C)sc2n1)c1ccc(F)cc1 | 
15 | 1.7 | 170 | 6 |  | 13 | 22 |  | CCNC(=O)c1c(C)sc2nc(CN(CC)c3ccc(F)cn3)cc(=O)n12 | 
16 | 0.137 | 148 | 56 | 0.972 | 16 | 1.2 |  | CCN(Cc1cc(=O)n2c(-c3cncnc3)c(C)sc2n1)c1ccc(F)cc1 | 
17 | 0.129 | 181 | 13 | 10.7 | 60 | 0.9 | 66.6 | CCN(Cc1cc(=O)n2c(C#N)c(C)sc2n1)c1ccc(F)cc1 | 
18 | 17.5 | 102 | 2 |  | 2 | 44 |  | CCNC(=O)c1c(C)sc2nc(Cc3cc(C#N)ccc3C3CC3)cc(=O)n12 | 
19 | 0.382 | 122 | 7 | 2.3 | 6 | 0.8 | 5.4 | Cc1sc2nc(COc3ccc(F)cc3)cc(=O)n2c1[C@@H]1C[C@H]1CO | 

Row | EC50 [1] [µM] | %max [2] [%] | %max (Glutamate receptor 2 [3]) [%] | EC50 (Glutamate receptor 2 [4]) [µM] | %max (Glutamate receptor 2 [5]) [%] | efflux ratio (human MDR1 (P-gp)) | EC50 (Glutamate receptor 2 [6]) [µM] | Structure (SMILES) | %max [7] [%]
20 | 0.312 | 150 | 95 | 0.245 | 93 | 1 | 0.252 | CCN(Cc1cc(=O)n2cc(C)sc2n1)c1ccc(F)cc1 | 
21 | 0.063 | 157 | 65 | 2.4 | 5 | 1 | 12.4 | CCN(Cc1cc(=O)n2c(C(C)(C)O)c(C)sc2n1)c1ccc(F)cc1 | 
22 | 0.9 | 160 | 38 | 1.1 | 23 | 3.6 | 32.6 | Cc1sc2nc(Cc3cccc(C#N)c3F)cc(=O)n2c1C1CC1CO (racemic) | 
23 | 17 | 99 | 2 |  | 1 | 21.5 |  | CCNC(=O)c1c(C)sc2nc(Cn3ccc(C(F)(F)F)n3)cc(=O)n12 | 
24 | 7 | 123 | 8 |  | 19 | 5.8 |  | CCNC(=O)c1c(C)sc2nc(CNc3ccc(F)cc3)cc(=O)n12 | 
25 | 0.434 | 159 | 2 |  | 2 | 8.6 |  | CCNC(=O)c1c(C)sc2nc(CN(C)c3ccc(F)cc3)cc(=O)n12 | 
26 | 0.649 | 153 | 39 | 1.9 | 83 | 1.1 | 66.3 | CCN(Cc1cc(=O)n2c(CO)c(C)sc2n1)c1ccc(F)cc1 | 
27 | 12.9 | 94 | 1 |  | 0 | 22 |  | CCNC(=O)c1c(C)sc2nc(Cc3cc(C#N)ccc3Cl)cc(=O)n12 | 
28 | 1.9 | 113 | 18 | 66.2 | 21 | 20 |  | CCNC(=O)c1c(C)sc2nc(Cc3cccc(C(F)(F)F)c3)cc(=O)n12 | 
29 | 0.414 | 144 | 32 | 9.1 | 43 | 57 |  | CCNC(=O)c1c(C)sc2nc(Cn3nc(C(F)(F)F)cc3OCC)cc(=O)n12 | 
30 | 57.1 | 60 | 3 |  | 10 | 3.7 |  | CCNC(=O)c1c(C)sc2nc(Cn3nc(C(F)(F)F)cc3OCC(C)C)cc(=O)n12 | 
31 | 3.1 | 75 | 4 |  | 8 | 2.2 |  | CCNC(=O)c1c(C)sc2nc(C(C)c3cccc(C(F)(F)F)c3F)cc(=O)n12 (racemic) | 
32 | 0.0295 | 151 | 91 | 0.073 | 93 | 5.3 | 0.702 | Cc1sc2nc(Cn3nc(C(F)(F)F)cc3Cl)cc(=O)n2c1[C@@H]1C[C@H]1C#N | 
33 | 0.183 | 154 | 37 | 5.5 | 30 | 0.6 | 32.3 | CCN(Cc1cc(=O)n2c(C(C)O)c(C)sc2n1)c1ccc(F)cc1 (racemic) | 
34 | 0.0244 | 184 | 84 | 0.204 | 64 | 1.2 | 0.87 | CCN(Cc1cc(=O)n2c([C@@H]3C[C@H]3CO)c(C)sc2n1)c1ccc(F)cc1 | 
35 | 0.685 | 129 | 15 |  | 1 | 1.3 | 34.4 | CCN(Cc1cc(=O)n2c(C(C)C)c(C)sc2n1)c1ccc(F)cc1 | 
36 | 62.2 | 71 | 10 | 53.7 | 8 | 25 | 32.9 | CCNC(=O)c1c(C)sc2nc(Cc3cccc(C#N)c3)cc(=O)n12 | 
37 | 0.073 | 144 | 66 | 2.5 | 41 | 1 | 36.1 | O=c1cc(Cn2nc(C(F)(F)F)cc2Cl)nc2sc(C(F)(F)F)c([C@@H]3C[C@H]3CO)n12 | 

Row | Structure (SMILES) | EC50 [1] [µM] | %max [2] [%] | %max (Glutamate receptor 2 [3]) [%] | EC50 (Glutamate receptor 2 [4]) [µM] | %max (Glutamate receptor 2 [5]) [%] | efflux ratio (human MDR1 (P-gp)) | EC50 (Glutamate receptor 2 [6]) [µM] | %max [7] [%]
38 | CCN(Cc1cc(=O)n2nc(C)sc2n1)c1ccccc1 | 1.9 | 150 | 84 | 2 | 95 |  | 7.5 | 35
